Among the data in ChEMBL document CHEMBL4190298, “Stereochemistry of a Second Riolozane and Other Diterpenoids from Jatropha dioica” (J Nat Prod, 2017) are CC50, IC50 and selectivity ratio values, retold here.

A short description of data set [1]: Cytotoxicity against African green monkey Vero cells assessed as reduction in cell viability after 3 days by MTT assay. The data set is classed as cell-based. The conditions noted are these: chlorocebus sabaeus. In a few lines:
(§1)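 Vero cells (ATCC CRL-1586) were grown in advanced DMEM with 2% FBS at 37 °C and 5% CO2 and exposed to compound at 100, 200, 400, 800 or 1600 μM for 3 days. Viability was read by MTT (10 μL of 5 mg/mL stock added). CC50 is the concentration reducing viability by 50% relative to untreated cells, taken as 100%. Triplicate; mean ± SD.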
Background: Tetrazolium dyes change colour on reduction, which living cells bring about.

Data set [2] has as its system Human alphaherpesvirus 1. The experiment in a line: Antiviral activity against HSV-1 infected in African green monkey Vero cells assessed as inhibition of virus plaque formation after 72 hrs by Giemsa staining based assay. The data set is classed as functional, organism-based. The conditions noted are these: Human alphaherpesvirus 1, Vero. The essentials:
(§2)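 Vero cells (ATCC CRL-1586) were grown in advanced DMEM with 2% FBS at 37 °C and 5% CO2. Wells of 5×10^5 cells were infected with 100 PFU HSV-1 or HSV-2 for 1 h at 37 °C. The supernatant was then replaced with medium containing 1% DMSO, 0.32% IgG and compound at 80, 160 or 320 μM. After 72 h, cells were MeOH-fixed and Giemsa-stained. Mock and acyclovir controls; triplicate.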

The subject of data set [3] is Human alphaherpesvirus 2. In words: Antiviral activity against HSV-2 infected in African green monkey Vero cells assessed as inhibition of virus plaque formation after 72 hrs by Giemsa staining based assay. It is filed as functional, organism-based. The conditions noted are these: Human alphaherpesvirus 2, Vero. In a few lines:
as §2

Data set [4] is described as follows: Selectivity index, ratio of CC50 for African green monkey Vero cells to IC50 for HSV-1 infected in African green monkey Vero cells. It is filed as toxicity. The conditions noted are these: HSV-1 infected Vero cells, read-out: Ratio CC50/IC50.
Data set [5] in a line: Selectivity index, ratio of CC50 for African green monkey Vero cells to IC50 for HSV-2 infected in African green monkey Vero cells. The data set is classed as toxicity. The conditions noted are these: HSV-2 infected Vero cells, read-out: Ratio CC50/IC50.
Data set [6] can be described thus: Cytotoxicity against African green monkey Vero cells. The data set is classed as cell-based. The conditions noted are these: chlorocebus sabaeus. In a few lines:
as §1

The test system of data set [7] is Human alphaherpesvirus 1. In words: Antiviral activity against HSV-1 infected in African green monkey Vero cells assessed as inhibition of virus plaque formation. The data set is classed as functional, organism-based. Particulars: Human alphaherpesvirus 1, Vero. The essentials:
as §2

In data set [8] the test system is Human alphaherpesvirus 2. The experiment in a line: Antiviral activity against HSV-2 infected in African green monkey Vero cells assessed as inhibition of virus plaque formation. It is filed as functional, organism-based. Particulars: Human alphaherpesvirus 2, Vero. In a few lines:
as §2

The term CC50 denotes the concentration at which the toxic effect on the cells reaches its halfway point. The IC50 is the concentration at which inhibition is half-maximal. For the molecule `C/C1=C/[C@]23O[C@H]2[C@H](C)C[C@@H]3C(=O)[C@]2(C)C(=O)CC(C)(C)[C@H]2CC1=O`, in data set [1], the CC50 at 72 h was over 1520 µM. Further, the IC50 with Human alphaherpesvirus 1 [2] and in the data set with Human alphaherpesvirus 2 [3] was over 303 µM in each case.

Turning to `C[C@@H]1CC2=C(C1)[C@@H]([C@@]1(C)C(=O)C[C@H]3[C@@H](C1=O)C3(C)C)[C@@H](C)C2=O`, the cytotoxic concentration (CC50) at 72 h in data set [1] worked out at 584 µM. For the same molecule, the IC50 with Human alphaherpesvirus 1 [2] came out at 180 µM; with Human alphaherpesvirus 2 [3], 172 µM. Also, the results for the selectivity ratio in data set [4] and in data set [5] were 3.2 and 3.4, respectively.

`C[C@@H]1CC2=C(C1)[C@@H]([C@@]1(C)C(=O)C[C@H]3[C@@H](C1=O)C3(C)C)[C@H](C)C2=O`: the selectivity ratio in data set [4] and in data set [5] was 5.8 in each case. This molecule showed a CC50 in data set [6] of 1220 µM. The IC50 with Human alphaherpesvirus 1 [7] and with Human alphaherpesvirus 2 [8] was 210 µM throughout.

Consider `Nc1nc2c(ncn2COCCO)c(=O)[nH]1` [ACYCLOVIR], for which the IC50 is 4.75 µM with Human alphaherpesvirus 1 [2] and 3.11 µM in the data set on Human alphaherpesvirus 2 [3].
